Results reported in ChEMBL document CHEMBL4334458, “Design, synthesis and antibacterial evaluation of novel 15-membered 11a-azahomoclarithromycin derivatives with the 1, 2, 3-triazole side chain” (Eur J Med Chem, 2019).
Converted amounts (≈) assume the structure as drawn. The source made the active and inactive calls. No cut-off for these calls is given here.

What was measured:
Escherichia coli = test: Antibacterial activity against penicillin-susceptible Escherichia coli ATCC 25922 incubated for 24 hrs by broth dilution method; assay type: functional; conditions: ATCC 25922, 24 h
Procedure, shortened: (§1)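 CLSI broth microdilution in cation-adjusted Mueller-Hinton broth. Twofold dilutions spanned 0.25–128 or 0.5–256 µg/mL, with CAM and AZM as controls. Log-phase bacteria were added and incubated 24 h at 37 °C. MIC was read by turbidity as the concentration of the last clear well.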

Streptococcus pyogenes [1] = test: Antibacterial activity against erythromycin-susceptible Streptococcus pyogenes 1 clinical isolate incubated for 24 hrs by broth dilution method; assay type: functional; procedure, shortened: as §1
Streptococcus pneumoniae [2] = test: Antibacterial activity against erythromycin-resistant Streptococcus pneumoniae AB11 expressing the ermB and mefA incubated for 24 hrs by broth dilution method; assay type: functional
Streptococcus pyogenes [3] = test: Antibacterial activity against erythromycin-resistant Streptococcus pyogenes 2 clinical isolate incubated for 24 hrs by broth dilution method; assay type: functional
Staphylococcus aureus [4] = test: Antibacterial activity against methicillin-resistant Staphylococcus aureus ATCC 43300 incubated for 24 hrs by broth dilution method; assay type: functional; conditions: ATCC 43300, 24 h
Staphylococcus aureus [5] = test: Bactericidal activity against erythromycin-susceptible Staphylococcus aureus ATCC 25923 incubated for 24 hrs followed by re-plating on tryptic soy agar plates for 24 hrs by broth microdilution assay; assay type: functional; conditions: ATCC 25923, 24 h
Procedure, shortened: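 Built on the broth microdilution MIC set-up (CAMH, 24 h, 37 °C). After 24 h, contents of clear wells were plated on tryptic soy agar and incubated 24 h at 37 °C. MBC was taken as the lowest concentration giving no colonies.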

Staphylococcus aureus [6] = test: Antibacterial activity against erythromycin-susceptible Staphylococcus aureus ATCC 25923 incubated for 24 hrs by broth dilution method; assay type: functional; conditions: ATCC 25923, 24 h; procedure, shortened: as §1
Staphylococcus aureus [7] = test: Ratio of MBC to MIC for erythromycin-susceptible Staphylococcus aureus ATCC 25923; assay type: functional
Streptococcus pneumoniae [8] = test: Antibacterial activity against erythromycin-resistant Streptococcus pneumoniae B1 expressing the ermB incubated for 24 hrs by broth dilution method; assay type: functional
Pseudomonas aeruginosa = test: Antibacterial activity against penicillin-susceptible Pseudomonas aeruginosa ATCC 27853 incubated for 24 hrs by broth dilution method; assay type: functional; conditions: ATCC 27853, 24 h; procedure, shortened: as §1
[9] = Cytotoxicity against human MCF7 cells assessed as viable cells at 64 to 128 ug/ml incubated for 24 hrs by MTT assay relative to control; assay type: cell-based; conditions: read-out: Activity
Procedure, shortened: (§2)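 MCF-7 cells were seeded at 10^4 cells/well and allowed to settle overnight. Compound was added for 24 h, with CAM as control and DMSO as vehicle control. MTT (5 mg/mL stock) was then added for 4 h at 37 °C, formazan dissolved in DMSO for 10 min, and absorbance read at 570 nm. Read-out was percent viable cells.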

Bacillus subtilis = test: Antibacterial activity against penicillin-susceptible Bacillus subtilis ATCC 9372 incubated for 24 hrs by broth dilution method; assay type: functional; conditions: ATCC 9372, 24 h; procedure, shortened: as §1
Staphylococcus aureus [10] = test: Antibacterial activity against penicillin-resistant Staphylococcus aureus ATCC 31007 incubated for 24 hrs by broth dilution method; assay type: functional; conditions: ATCC 31007, 24 h
Streptococcus pyogenes [11] = test: Ratio of MIC for CAM to MIC for test compound for antibacterial activity against erythromycin-resistant Streptococcus pyogenes 2 clinical isolate incubated for 24 hrs by broth dilution method; assay type: functional
Procedure, shortened: (§3)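 Ratio of clarithromycin MIC to compound MIC. Both MICs come from CLSI broth microdilution in cation-adjusted Mueller-Hinton broth with 2-fold dilutions, log-phase inoculum and 24 h at 37 °C, read by turbidity as the last clear well.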

Staphylococcus aureus [12] = test: Ratio of MIC for CAM to MIC for test compound for antibacterial activity against penicillin-resistant Staphylococcus aureus ATCC 31007 incubated for 24 hrs by broth dilution method; assay type: functional; procedure, shortened: as §3
Streptococcus pneumoniae [13] = test: Ratio of MIC for CAM to MIC for test compound for antibacterial activity against erythromycin-resistant Streptococcus pneumoniae B1 expressing the ermB incubated for 24 hrs by broth dilution method; assay type: functional; procedure, shortened: as §3
Streptococcus pneumoniae [14] = test: Ratio of MIC for CAM to MIC for test compound for antibacterial activity against erythromycin-resistant Streptococcus pneumoniae AB11 expressing the ermB and mefA incubated for 24 hrs by broth dilution method; assay type: functional; procedure, shortened: as §3
Staphylococcus aureus [15] = test: Ratio of MIC for CAM to MIC for test compound for antibacterial activity against methicillin-resistant Staphylococcus aureus ATCC 43300 incubated for 24 hrs by broth dilution method; assay type: functional; procedure, shortened: as §3
MCF7 = test: Cytotoxicity against human MCF7 cells assessed as viable cells up to 32 ug/ml incubated for 24 hrs by MTT assay; assay type: cell-based; conditions: mcf7, 24 h; procedure, shortened: as §2
Streptococcus pneumoniae [16] = test: Bactericidal activity against erythromycin-resistant Streptococcus pneumoniae AB11 expressing the ermB and mefA incubated for 24 hrs followed by re-plating on tryptic soy agar plates for 24 hrs by broth microdilution assay; assay type: functional
Procedure, shortened: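 Follows the 24 h, 37 °C CAMH broth microdilution MIC plate; contents of clear wells plated onto tryptic soy agar and incubated 24 h at 37 °C; MBC taken as the lowest concentration giving no colonies.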

Streptococcus pneumoniae [17] = test: Ratio of MBC to MIC for erythromycin-resistant Streptococcus pneumoniae AB11 expressing the ermB and mefA; assay type: functional
Streptococcus pneumoniae [18] = test: Bactericidal activity against erythromycin-resistant Streptococcus pneumoniae AB11 expressing the ermB and mefA at 1 to 4 times MIC incubated for up to 9 hrs by time-kill curve assay; assay type: functional, organism-based
Streptococcus pneumoniae [19] = test: Bacteriostatic activity against erythromycin-resistant Streptococcus pneumoniae AB11 expressing the ermB and mefA by time-kill curve assay; assay type: functional, organism-based
Streptococcus pneumoniae [20] = test: Bacteriostatic activity against erythromycin-resistant Streptococcus pneumoniae AB11 expressing the ermB and mefA at 1 to 4 times MIC incubated for 9 to 24 hrs by time-kill curve assay; assay type: functional, organism-based

| SMILES | MIC (Escherichia coli) [µg/mL] | MIC (Streptococcus pyogenes [1]) [µg/mL] | MIC (Streptococcus pneumoniae [2]) [µg/mL] | MIC (Streptococcus pyogenes [3]) [µg/mL] | MIC (Staphylococcus aureus [4]) [µg/mL] | MBC (Staphylococcus aureus [5]) [µg/mL] | MIC (Staphylococcus aureus [6]) [µg/mL] | Ratio (Staphylococcus aureus [7]) | MIC (Streptococcus pneumoniae [8]) [µg/mL] | MIC (Pseudomonas aeruginosa) [µg/mL] | MIC (Bacillus subtilis) [µg/mL] | MIC (Staphylococcus aureus [10]) [µg/mL] | MBC (Streptococcus pneumoniae [16]) [µg/mL] | Ratio (Streptococcus pneumoniae [17]) | also measured |
| --- | --- | --- | --- | --- | --- | --- | --- | --- | --- | --- | --- | --- | --- | --- | --- |
| COc1cccc(-n2cc(COC[C@H]3CN(C)C[C@@H](C)[C@@H](O)[C@H](C)C[C@@](C)(OC)[C@H](O[C@@H]4O[C@H](C)C[C@H](N(C)C)[C@H]4O)[C@@H](C)[C@H](O[C@H]4C[C@@](C)(OC)[C@@H](O)[C@H](C)O4)[C@@H](C)C(=O)O3)nn2)c1 | 64 (≈ 69.4 µM) | 0.5 (≈ 0.542 µM) | 128 (≈ 139 µM) | 128 (≈ 139 µM) | > 256 | > 128 | ≤ 0.25 | >512 | > 256 | 32 (≈ 34.7 µM) | ≤ 0.25 | > 256 |  |  | viability at 24 h [9]: 60% |
| CO[C@]1(C)C[C@@H](C)[C@H](O)[C@H](C)CN(C)C[C@@H](COCc2cn(-c3ccc(C(C)C)cc3)nn2)OC(=O)[C@H](C)[C@@H](O[C@H]2C[C@@](C)(OC)[C@@H](O)[C@H](C)O2)[C@H](C)[C@H]1O[C@@H]1O[C@H](C)C[C@H](N(C)C)[C@H]1O | 64 (≈ 68.5 µM) | 4 (≈ 4.28 µM) | 16 (≈ 17.1 µM) | 16 (≈ 17.1 µM) | 32 (≈ 34.3 µM) |  | 4 (≈ 4.28 µM) |  | 16 (≈ 17.1 µM) | 128 (≈ 137 µM) | 1 (≈ 1.07 µM) | 32 (≈ 34.3 µM) |  |  | Ratio (Streptococcus pyogenes [11]): 8 - 16; Ratio (Staphylococcus aureus [12]): 8 - 16; Ratio (Streptococcus pneumoniae [13]): 8 - 16; Ratio (Streptococcus pneumoniae [14]): 8 - 16; Ratio (Staphylococcus aureus [15]): 8 - 16 |
| CO[C@]1(C)C[C@@H](C)[C@H](O)[C@H](C)CN(C)C[C@H](COCc2cn(-c3ccccc3)nn2)OC(=O)[C@H](C)[C@@H](O[C@H]2C[C@@](C)(OC)[C@@H](O)[C@H](C)O2)[C@H](C)[C@H]1O[C@@H]1O[C@H](C)C[C@H](N(C)C)[C@H]1O | 64 (≈ 71.7 µM) | 0.25 (≈ 0.28 µM) | 128 (≈ 143 µM) | 128 (≈ 143 µM) | > 256 | 128 (≈ 143 µM) | ≤ 0.25 | >512 | > 256 | 16 (≈ 17.9 µM) | ≤ 0.25 | > 256 |  |  | viability at 24 h [9]: 60% |
| CO[C@]1(C)C[C@@H](C)[C@H](O)[C@H](C)CN(C)C[C@H](COCc2cn(-c3ccccn3)nn2)OC(=O)[C@H](C)[C@@H](O[C@H]2C[C@@](C)(OC)[C@@H](O)[C@H](C)O2)[C@H](C)[C@H]1O[C@@H]1O[C@H](C)C[C@H](N(C)C)[C@H]1O | 64 (≈ 71.7 µM) | 0.5 (≈ 0.56 µM) | 128 (≈ 143 µM) | 128 (≈ 143 µM) | > 256 | > 128 | ≤ 0.25 | >512 | > 256 | 16 (≈ 17.9 µM) | ≤ 0.25 | > 256 |  |  | Activity (MCF7): Non-Toxic |
| CC[C@H]1OC(=O)[C@H](C)[C@@H](O[C@H]2C[C@@](C)(OC)[C@@H](O)[C@H](C)O2)[C@H](C)[C@@H](O[C@@H]2O[C@H](C)C[C@H](N(C)C)[C@H]2O)[C@](C)(OC)C[C@@H](C)C(=O)[C@H](C)[C@@H](O)[C@]1(C)O [CLARITHROMYCIN] | 128 (≈ 171 µM) | ≤ 0.03 | 128 (≈ 171 µM) | 256 (≈ 342 µM) | > 256 | 128 (≈ 171 µM) | ≤ 0.25 | >512 | > 256 | 32 (≈ 42.8 µM) | ≤ 0.25 | > 256 | 128 (≈ 171 µM) | 1 |  |
| CCCc1ccc(-n2cc(COC[C@@H]3CN(C)C[C@@H](C)[C@@H](O)[C@H](C)C[C@@](C)(OC)[C@H](O[C@@H]4O[C@H](C)C[C@H](N(C)C)[C@H]4O)[C@@H](C)[C@H](O[C@H]4C[C@@](C)(OC)[C@@H](O)[C@H](C)O4)[C@@H](C)C(=O)O3)nn2)cc1 | 64 (≈ 68.5 µM) | 4 (≈ 4.28 µM) | 8 (≈ 8.56 µM) | 32 (≈ 34.3 µM) | 16 (≈ 17.1 µM) |  | 4 (≈ 4.28 µM) |  | 16 (≈ 17.1 µM) | > 128 | 1 (≈ 1.07 µM) | 32 (≈ 34.3 µM) | 64 (≈ 68.5 µM) | 8 | Ratio (Streptococcus pyogenes [11]): 8 - 16; Ratio (Staphylococcus aureus [12]): 8 - 16; Ratio (Streptococcus pneumoniae [13]): 8 - 16; Ratio (Streptococcus pneumoniae [14]): 8 - 16; Ratio (Staphylococcus aureus [15]): 8 - 16 |
| CCCCc1ccc(-c2cn(C[C@@H]3CN(C)C[C@@H](C)[C@@H](O)[C@H](C)C[C@@](C)(OC)[C@H](O[C@@H]4O[C@H](C)C[C@H](N(C)C)[C@H]4O)[C@@H](C)[C@H](O[C@H]4C[C@@](C)(OC)[C@@H](O)[C@H](C)O4)[C@@H](C)C(=O)O3)nn2)cc1 | > 128 | 8 (≈ 8.71 µM) | 8 (≈ 8.71 µM) | 8 (≈ 8.71 µM) | 8 (≈ 8.71 µM) |  | 8 (≈ 8.71 µM) |  | 64 (≈ 69.7 µM) | > 128 | 32 (≈ 34.8 µM) | 8 (≈ 8.71 µM) | 64 (≈ 69.7 µM) | 8 | Activity (Streptococcus pneumoniae [18]): Active; Activity (Streptococcus pneumoniae [19]): Dose-dependent effect; Activity (Streptococcus pneumoniae [20]): Active |
